In ChEMBL document CHEMBL1139333, “Search for new pharmacophores for antimalarial activity. Part I: synthesis and antimalarial activity of new 2-methyl-6-ureido-4-quinolinamides” (Bioorg Med Chem, 2009):
In brackets after ≈: the same amount, converted by molar mass.

Columns and labels:
Plasmodium falciparum [1] = assay: Antimalarial activity against chloroquine-sensitive Plasmodium falciparum 3D7 infected erythrocytes after 72 hrs by MSF assay; conditions: 3D7, 72 h
[2] = Selectivity index, ratio of CC50 for african green monkey (Cercopithecus aethiops) Vero cells to IC50 for Plasmodium falciparum 3D7; assay type: functional
Plasmodium falciparum [3] = assay: Antimalarial effect as schizonticidal activity against chloroquine-sensitive Plasmodium falciparum 3D7 after 40 hrs; conditions: 3D7, 40 h
Plasmodium yoelii [4] = assay: Antimalarial activity as parasitaemia after 28 days against chloroquine-resistant Plasmodium yoelii N67 infected Swiss mice (Mus musculus) at 50 mg/kg peroral dose over 7 days; assay type: functional; conditions: route oral
Plasmodium yoelii [5] = assay: Antimalarial activity as parasitaemia after 28 days against chloroquine-resistant Plasmodium yoelii N67 infected Swiss mice (Mus musculus) at 50 mg/kg peroral dose over 4 days; assay type: functional; conditions: route oral
Procedure, shortened: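 Swiss mice (25 g, either sex, n=5) infected on day 0 with 1 × 10⁶ P. yoelii N67 chloroquine-resistant parasitized cells. Test compounds were given orally as an aqueous suspension at 50 mg/kg from day 0 to 3; vehicle controls were run alongside. Parasitaemia was counted on tail-vein thin smears on days 4, 7, 14, 21 and 28, or until death.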

| SMILES | IC50 (Plasmodium falciparum [1]) [µg/mL] | MIC (Plasmodium falciparum [3]) [µg/mL] | also measured |
| --- | --- | --- | --- |
| Cc1cc(NC(=O)c2cccc(Cl)c2)c2cc(NC(=O)Nc3cccc(Cl)c3C)ccc2n1 | 0.034 (≈ 0.0709 µM) | 1 (≈ 2.09 µM) | Selectivity Index [2]: 184.5 |
| Cc1cc(NC(=O)c2ccccc2)c2cc(NC(=O)Nc3cccc(C(F)(F)F)c3)ccc2n1 |  | 10 (≈ 21.5 µM) |  |
| Cc1cc(NC(=O)CN2CCN(C)CC2)c2cc(NC(=O)Nc3cccc(C(F)(F)F)c3)ccc2n1 | 0.0008 (≈ 0.0016 µM) | 0.25 (≈ 0.499 µM) | Activity (Plasmodium yoelii [4]): 21.9%; Activity (Plasmodium yoelii [5]): 2.5%; Selectivity Index [2]: 2594.9 |
| Cc1cc(NC(=O)c2ccccc2Cl)c2cc(NC(=O)Nc3cccc(C(F)(F)F)c3)ccc2n1 |  | 2 (≈ 4.01 µM) |  |
| Cc1cc(NC(=O)c2cccc(Cl)c2)c2cc(NC(=O)Nc3cc(Cl)cc(Cl)c3)ccc2n1 | 0.218 (≈ 0.436 µM) | 2 (≈ 4 µM) | Selectivity Index [2]: 187.7 |
| Cc1cc(NC(=O)c2ccccc2)c2cc(NC(=O)Nc3ccc(Br)cc3)ccc2n1 |  | 10 (≈ 21 µM) |  |
| Cc1cc(NC(=O)c2ccco2)c2cc(NC(=O)Nc3ccc(Cl)cc3)ccc2n1 | 0.0139 (≈ 0.033 µM) | 0.5 (≈ 1.19 µM) | Activity (Plasmodium yoelii [4]): 13.2%; Activity (Plasmodium yoelii [5]): 2.95%; Selectivity Index [2]: 3909.5 |
| Cc1cc(NC(=O)CN2CCCCC2)c2cc(NC(=O)Nc3ccc(Cl)cc3)ccc2n1 | 0.023 (≈ 0.0509 µM) | 0.5 (≈ 1.11 µM) | Selectivity Index [2]: 64.9 |
| CC(=O)c1cccc(NC(=O)Nc2ccc3nc(C)cc(NC(=O)c4cccc(Cl)c4)c3c2)c1 |  | 10 (≈ 21.1 µM) |  |
| Cc1cc(NC(=O)c2ccccc2Cl)c2cc(NC(=O)Nc3ccc(Cl)c(Cl)c3)ccc2n1 | 0.194 (≈ 0.389 µM) | 1 (≈ 2 µM) | Selectivity Index [2]: 16.8 |
| Cc1cc(NC(=O)c2cccc(Cl)c2)c2cc(NC(=O)Nc3ccc(F)c(Cl)c3)ccc2n1 | 0.0682 (≈ 0.141 µM) |  | Activity (Plasmodium yoelii [4]): 15.5%; Activity (Plasmodium yoelii [5]): 3.76%; Selectivity Index [2]: 125.6 |
| CC(=O)c1cccc(NC(=O)Nc2ccc3nc(C)cc(NC(=O)c4ccccc4)c3c2)c1 |  | 10 (≈ 22.8 µM) |  |
| CC(=O)c1cccc(NC(=O)Nc2ccc3nc(C)cc(NC(=O)CN4CCN(C)CC4)c3c2)c1 | 0.146 (≈ 0.308 µM) | 0.5 (≈ 1.05 µM) | Selectivity Index [2]: 524.5 |
| Cc1cc(NC(=O)c2ccccc2)c2cc(NC(=O)Nc3cccc(Cl)c3C)ccc2n1 |  | 50 (≈ 112 µM) |  |
| CC(=O)c1ccc(NC(=O)Nc2ccc3nc(C)cc(NC(=O)c4ccco4)c3c2)cc1 |  | 10 (≈ 23.3 µM) |  |
| CC(=O)Nc1cc(C)nc2ccc(NC(=O)Nc3cc(Cl)cc(Cl)c3)cc12 |  | 2 (≈ 4.96 µM) |  |
| Cc1cc(NC(=O)c2cccc(Cl)c2)c2cc(NC(=O)Nc3cccc(C#N)c3)ccc2n1 |  | 1 (≈ 2.19 µM) |  |
| Cc1cc(NC(=O)CN2CCCCC2)c2cc(NC(=O)Nc3cccc(C(F)(F)F)c3)ccc2n1 | 0.0335 (≈ 0.069 µM) | 0.25 (≈ 0.515 µM) | Selectivity Index [2]: 214.3 |
| CC(=O)Nc1cc(C)nc2ccc(NC(=O)Nc3ccc(Cl)cc3)cc12 |  | 10 (≈ 27.1 µM) |  |
| Cc1cc(NC(=O)c2cccc(Cl)c2)c2cc(NC(=O)Nc3ccc(C)c(Cl)c3)ccc2n1 |  | 10 (≈ 20.9 µM) |  |
| Cc1cc(NC(=O)c2ccccc2Cl)c2cc(NC(=O)Nc3cc(Cl)cc(Cl)c3)ccc2n1 | 0.0217 (≈ 0.0434 µM) |  | Selectivity Index [2]: 505 |
| Cc1cc(NC(=O)c2ccccc2)c2cc(NC(=O)Nc3ccc(Cl)c(C(F)(F)F)c3)ccc2n1 | 0.0194 (≈ 0.0389 µM) | 1 (≈ 2 µM) |  |

| SMILES | IC50 (Plasmodium falciparum [1]) [µg/mL] | MIC (Plasmodium falciparum [3]) [µg/mL] | also measured |
| --- | --- | --- | --- |
| CC(=O)c1ccc(NC(=O)Nc2ccc3nc(C)cc(NC(=O)CN4CCN(C)CC4)c3c2)cc1 | 0.014 (≈ 0.0295 µM) | 1 (≈ 2.11 µM) |  |
| Cc1cc(NC(=O)c2ccccc2)c2cc(NC(=O)Nc3ccc(C)c(Cl)c3)ccc2n1 |  | 2 (≈ 4.5 µM) |  |
| Cc1cc(NC(=O)c2ccccc2Cl)c2cc(NC(=O)Nc3ccc(Cl)c(C(F)(F)F)c3)ccc2n1 | 0.0356 (≈ 0.0667 µM) |  | Selectivity Index [2]: 270.9 |
| Cc1cc(NC(=O)c2ccccc2Cl)c2cc(NC(=O)Nc3cccc(Cl)c3C)ccc2n1 |  | 10 (≈ 20.9 µM) |  |
| Cc1cc(NC(=O)c2cccc(Cl)c2)c2cc(NC(=O)Nc3cccc(F)c3)ccc2n1 |  | > 50 |  |
| Cc1cc(NC(=O)c2ccccc2Cl)c2cc(NC(=O)Nc3ccc(F)cc3)ccc2n1 |  | 50 (≈ 111 µM) |  |
| Cc1cc(NC(=O)c2ccco2)c2cc(NC(=O)Nc3cc(Cl)cc(Cl)c3)ccc2n1 |  | 2 (≈ 4.39 µM) |  |
| CC(=O)c1ccc(NC(=O)Nc2ccc3nc(C)cc(NC(=O)c4ccccc4)c3c2)cc1 |  | 50 (≈ 114 µM) |  |
| CC(=O)Nc1cc(C)nc2ccc(NC(=O)Nc3ccc(C)c(Cl)c3)cc12 |  | 50 (≈ 131 µM) |  |
| Cc1cc(NC(=O)c2ccccc2Cl)c2cc(NC(=O)Nc3ccc(Cl)cc3)ccc2n1 |  | 2 (≈ 4.3 µM) |  |
| CC(=O)c1ccc(NC(=O)Nc2ccc3nc(C)cc(NC(=O)c4ccccc4Cl)c3c2)cc1 |  | 2 (≈ 4.23 µM) | Activity (Plasmodium yoelii [4]): 5.98%; Activity (Plasmodium yoelii [5]): 3.03% |
| CC(=O)c1cccc(NC(=O)Nc2ccc3nc(C)cc(NC(=O)CN4CCCCC4)c3c2)c1 |  |  | Selectivity Index [2]: 214.4 |
| CC(=O)Nc1cc(C)nc2ccc(NC(=O)Nc3ccc(C(C)=O)cc3)cc12 |  | 10 (≈ 26.6 µM) |  |
| Cc1cc(NC(=O)c2cccc(Cl)c2)c2cc(NC(=O)Nc3cccc(C(F)(F)F)c3)ccc2n1 | 0.0099 (≈ 0.0198 µM) |  | Selectivity Index [2]: 6014.2 |
| Cc1cc(NC(=O)CN2CCN(C)CC2)c2cc(NC(=O)Nc3cccc(C#N)c3)ccc2n1 |  | 2 (≈ 4.37 µM) |  |
| Cc1cc(NC(=O)c2ccccc2)c2cc(NC(=O)Nc3cccc(F)c3)ccc2n1 |  | 10 (≈ 24.1 µM) |  |
| Cc1cc(NC(=O)c2ccccc2)c2cc(NC(=O)Nc3ccc(Cl)cc3)ccc2n1 |  | > 50 |  |
| CCN(CC)CCCC(C)Nc1ccnc2cc(Cl)ccc12 (configuration not stated) [CHLOROQUINE] |  | 0.015 (≈ 0.0469 µM) |  |
| CC(=O)c1cccc(NC(=O)Nc2ccc3nc(C)cc(NC(=O)c4ccccc4Cl)c3c2)c1 |  | 2 (≈ 4.23 µM) |  |
| CCN1CCN(CC(=O)Nc2cc(C)nc3ccc(NC(=O)Nc4ccc(C)c(Cl)c4)cc23)CC1 | 0.0035 (≈ 0.00707 µM) | 0.5 (≈ 1.01 µM) |  |
| Cc1cc(NC(=O)c2ccco2)c2cc(NC(=O)Nc3ccc(Cl)c(C(F)(F)F)c3)ccc2n1 | 0.0099 (≈ 0.0203 µM) |  | Selectivity Index [2]: 713.3 |
| Cc1cc(NC(=O)CN2CCN(C)CC2)c2cc(NC(=O)Nc3cccc(F)c3)ccc2n1 |  | 10 (≈ 22.2 µM) |  |

| SMILES | IC50 (Plasmodium falciparum [1]) [µg/mL] | MIC (Plasmodium falciparum [3]) [µg/mL] | also measured |
| --- | --- | --- | --- |
| Cc1cc(NC(=O)CN2CCN(C)CC2)c2cc(NC(=O)Nc3cccc(Cl)c3C)ccc2n1 |  | > 10 |  |
| Cc1cc(NC(=O)c2cccc(Cl)c2)c2cc(NC(=O)Nc3ccc(F)cc3)ccc2n1 |  | 10 (≈ 22.3 µM) |  |
| Cc1cc(NC(=O)c2ccccc2)c2cc(NC(=O)Nc3cccc(Cl)c3)ccc2n1 |  | 50 (≈ 116 µM) |  |
| Cc1cc(NC(=O)c2cccc(Cl)c2)c2cc(NC(=O)Nc3ccc(Br)cc3)ccc2n1 |  | 2 (≈ 3.92 µM) |  |
| Cc1cc(NC(=O)c2ccccc2)c2cc(NC(=O)Nc3cccc(C#N)c3)ccc2n1 |  | 10 (≈ 23.7 µM) |  |
| Cc1cc(NC(=O)c2ccccc2)c2cc(NC(=O)Nc3ccc(F)c(Cl)c3)ccc2n1 |  | 10 (≈ 22.3 µM) |  |
| Cc1cc(NC(=O)c2ccccc2)c2cc(NC(=O)Nc3ccc(F)cc3)ccc2n1 |  | 10 (≈ 24.1 µM) |  |
| Cc1cc(NC(=O)CN2CCN(C)CC2)c2cc(NC(=O)Nc3ccc(Cl)cc3)ccc2n1 | 0.005 (≈ 0.0107 µM) | 0.5 (≈ 1.07 µM) |  |
| Cc1cc(NC(=O)c2cccc(Cl)c2)c2cc(NC(=O)Nc3ccc(Cl)c(C(F)(F)F)c3)ccc2n1 |  | > 10 |  |
| Cc1cc(NC(=O)c2cccc(Cl)c2)c2cc(NC(=O)Nc3ccc(Cl)c(Cl)c3)ccc2n1 |  | 10 (≈ 20 µM) |  |
| Cc1cc(NC(=O)c2cccc(Cl)c2)c2cc(NC(=O)Nc3cccc(Cl)c3)ccc2n1 |  | 50 (≈ 107 µM) |  |
| Cc1cc(NC(=O)c2ccccc2)c2cc(NC(=O)Nc3ccc(Cl)c(Cl)c3)ccc2n1 | 0.0109 (≈ 0.0234 µM) | 1 (≈ 2.15 µM) |  |
| Cc1cc(NC(=O)CN2CCCCC2)c2cc(NC(=O)Nc3ccc(Cl)c(Cl)c3)ccc2n1 | 0.0758 (≈ 0.156 µM) | 0.25 (≈ 0.514 µM) | Selectivity Index [2]: 524.2 |
| CCN1CCN(CC(=O)Nc2cc(C)nc3ccc(NC(=O)Nc4cccc(C(F)(F)F)c4)cc23)CC1 | 0.028 (≈ 0.0544 µM) | 0.5 (≈ 0.972 µM) |  |
| Cc1cc(NC(=O)c2ccccc2Cl)c2cc(NC(=O)Nc3ccc(Br)cc3)ccc2n1 |  | 2 (≈ 3.92 µM) | Activity (Plasmodium yoelii [4]): 8.8%; Activity (Plasmodium yoelii [5]): 1.9% |
| Cc1cc(NC(=O)CN2CCN(C)CC2)c2cc(NC(=O)Nc3ccc(F)cc3)ccc2n1 |  | 2 (≈ 4.44 µM) |  |
| Cc1cc(NC(=O)CN2CCCCC2)c2cc(NC(=O)Nc3cc(Cl)cc(Cl)c3)ccc2n1 | 0.0288 (≈ 0.0592 µM) | 0.5 (≈ 1.03 µM) | Selectivity Index [2]: 396.9 |
| Cc1cc(NC(=O)c2ccco2)c2cc(NC(=O)Nc3ccc(Br)cc3)ccc2n1 | 0.0571 (≈ 0.123 µM) | 1 (≈ 2.15 µM) | Selectivity Index [2]: 1547 |
| Cc1cc(NC(=O)c2ccccc2Cl)c2cc(NC(=O)Nc3cccc(F)c3)ccc2n1 |  | 2 (≈ 4.46 µM) |  |
| Cc1cc(NC(=O)c2ccccc2Cl)c2cc(NC(=O)Nc3ccc(F)c(Cl)c3)ccc2n1 |  | 10 (≈ 20.7 µM) |  |
